The values that follow come from BindingDB's records for doi:10.1016/j.bmc.2008.10.024 (National Cancer Institute-Frederick, 2008).

The target of this assay is E3 ubiquitin-protein ligase Mdm2 (Homo sapiens, UniProt Q00987). Nature of the assay: Inhibition of GST fused human Hdm2 assessed as polyubiquitylation by electrochemiluminescence assay. In short, it runs like this: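 Cell-free ubiquitylation. Lysate GST-Hdm2 captured on glutathione-coated wells for 1 h at RT. E1/UbcH5B were pre-charged with ubiquitin, ATP and DTT in PBS for 30 min, then added with sample for 30 min at RT. Read-out was ruthenium anti-polyubiquitin electrochemiluminescence, normalised between no-inhibitor (0%) and EDTA (100%). Tested at 100–0.02 µg/mL in quadruplicate.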
E3 ubiquitin-protein ligase Mdm2, sequence (Q00987 whole entry, the tested form may be a part): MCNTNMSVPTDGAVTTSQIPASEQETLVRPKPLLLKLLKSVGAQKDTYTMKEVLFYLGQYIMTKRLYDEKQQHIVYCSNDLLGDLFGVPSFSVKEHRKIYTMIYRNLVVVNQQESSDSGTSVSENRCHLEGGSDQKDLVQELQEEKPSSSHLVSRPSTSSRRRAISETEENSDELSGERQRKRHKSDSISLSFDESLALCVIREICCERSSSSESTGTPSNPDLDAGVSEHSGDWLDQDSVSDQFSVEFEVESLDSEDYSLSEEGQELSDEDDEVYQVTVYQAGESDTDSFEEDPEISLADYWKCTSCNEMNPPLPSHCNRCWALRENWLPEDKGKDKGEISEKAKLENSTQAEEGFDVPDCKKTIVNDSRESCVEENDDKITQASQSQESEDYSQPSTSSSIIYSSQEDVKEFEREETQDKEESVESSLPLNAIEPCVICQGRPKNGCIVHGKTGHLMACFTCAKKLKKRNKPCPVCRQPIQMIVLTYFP

For orientation: IC50 means the midpoint of a concentration-inhibition curve. For `NCCc1c2c(c3c4c(c5ccccc5nc14)C=CN3)OCS2` [Lissoclinidine B], the IC50 came out at 58.6 µM.
